# According to publication PMC9426400 (Hepatology Communications, 2022):
# Read-outs that look alike come from different tables or passages of the source.
# Tests used:
# Huh7 cells = test: FAO assay in Huh7 cells; type: cell-based, human; details: for EC50: Homo sapiens; for FAO induction (times): 14C-OA, monotherapy; for Stimulation of FAO: at the concentrations tested
# [1] = system: FFD-fed dyslipidemic Sprague Dawley rats; test: Dyslipidemic rat model; type: in vivo; details: for Dose inducing PPAR target genes in eWAT: epidydimal white adipose tissue; for Dose in ACCi combination with significantly reduced hepatic Apoc3 expression: relative to both vehicle and ACCi alone
# Method in brief: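 Sprague Dawley rats fed FFD plus 4.03% sugar water (2.3% fructose, 1.7% glucose) for 28 days, across three studies. PPAR or THRβ agonists started Day 7 and ACCi Day 14. Circulating TG on Day 22 (serum Study 2, plasma Studies 3–4; n = 5–10/group). Terminal liver TG was taken fed, 8 h post-dose. Liver and eWAT gene expression measured. Nonparametric statistics, p ≤ 0.05.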
# subjects with NASH = details: cited from earlier work
# FFD-fed C57BL/6 mice = test: FFD mouse model of early NASH; type: in vivo
# [2] = system: LX2 human hepatic stellate cell line; test: LX2 collagen assay; type: cell-based; details: LX-2, read-out: EC50, inhibition of collagen production
# rat PPARδ = molecular target: T1, rat PPARδ (Rattus norvegicus, UniProt Q62879); test: PPAR luciferase reporter assay, rat PPARδ; type: cell-based
# T1 sequence (Q62879 1-440): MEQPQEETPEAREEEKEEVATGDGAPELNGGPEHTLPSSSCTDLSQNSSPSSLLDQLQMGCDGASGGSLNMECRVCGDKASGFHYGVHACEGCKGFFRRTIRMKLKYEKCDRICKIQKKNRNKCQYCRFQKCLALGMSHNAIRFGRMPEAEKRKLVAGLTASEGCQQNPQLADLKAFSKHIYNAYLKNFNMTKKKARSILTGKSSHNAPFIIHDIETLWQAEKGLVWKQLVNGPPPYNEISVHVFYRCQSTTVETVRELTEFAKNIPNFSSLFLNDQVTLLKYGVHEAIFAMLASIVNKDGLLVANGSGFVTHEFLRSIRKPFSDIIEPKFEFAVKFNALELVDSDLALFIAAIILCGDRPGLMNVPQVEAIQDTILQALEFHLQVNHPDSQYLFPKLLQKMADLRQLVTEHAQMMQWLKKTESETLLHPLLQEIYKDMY
# FAO = FAO assay validation with CPT1 inhibitor etomoxir; type: cell-based; details: read-out: EC50, block of FAO
# [3] = Huh-7, read-out: FAO EC50, Huh7 cells, 14C-OA, monotherapy
# [4] = Study 2, combination with ACCi 30 mg/kg, 15 mg/kg Feno, 30 mg/kg Ela
compound,measurement,setting,value
"CCO[C@@H](Cc1ccc(OCCn2c(C)ccc2-c2ccc(SC)cc2)cc1)C(=O)O [Saro, saroglitazar]",EC50,Huh7 cells; [3],51500 nM
same,FAO induction (times),Huh7 cells; Huh7 cells,3.6 times
same,Dose inducing PPAR target genes in eWAT,[1]; dyslipidemic rats,3 mg/kg
same,Dose in ACCi combination with significantly reduced hepatic Apoc3 expression,[1],≥ 0.3 mg/kg
CCc1ccc(CCOc2ccc(CC3SC(=O)NC3=O)cc2)nc1 (centres unmarked) [pioglitazone],NASH resolution (share of subjects),subjects with NASH; vs. 21% placebo,47%
"CC(C)OC(=O)C(C)(C)Oc1ccc(C(=O)c2ccc(Cl)cc2)cc1 [Feno, fenofibrate]",Liver total cholesterol content reduction,FFD-fed C57BL/6 mice; Feno^high (150 mg/kg) monotherapy,57%
same,Liver total cholesterol content reduction,FFD-fed C57BL/6 mice; Feno^low (50 mg/kg) monotherapy,49%
same,Liver TG reduction compared with vehicle,[1]; [4],58%
same,Dose in ACCi combination with significantly reduced hepatic Apoc3 expression,[1],≥ 5 mg/kg
"CC(C)c1cc(Oc2c(Cl)cc(-n3nc(C#N)c(=O)[nH]c3=O)cc2Cl)n[nH]c1=O [Res, Resmetirom]",EC50,Huh7 cells; [3],46000 nM
same,FAO induction (times),Huh7 cells; Huh7 cells,1.6 times
same,Liver TG reduction compared with vehicle,"[1]; Study 4, 1 mg/kg Res in combination with ACCi 30 mg/kg",83%
same,Liver TG reduction compared with vehicle,"[1]; Study 4, 3 mg/kg Res in combination with ACCi 30 mg/kg",88%
same,Liver TG in combination with ACCi relative to ACCi alone,"[1]; dyslipidemic rats, combined with ACCi 30 mg/kg",lowered liver TG relative to ACCi alone
same,Circulating TG reduction vs. vehicle,"[1]; dyslipidemic rats, monotherapy, 3 mg/kg, after 1 week",50%
same,Dose in ACCi combination with significantly reduced hepatic Apoc3 expression,[1],3 mg/kg
same,NASH resolution (share of subjects),subjects with NASH; vs. 6.5% placebo,27.4%
"CSc1ccc(C(=O)/C=C/c2cc(C)c(OC(C)(C)C(=O)O)c(C)c2)cc1 [Ela, elafibranor]",EC50,Huh7 cells; [3],10300 nM
same,FAO induction (times),Huh7 cells; Huh7 cells,1.4 times
same,EC50,[2],~2000 nM
same,Liver TG reduction compared with vehicle,[1]; [4],76%
same,Dose in ACCi combination with significantly reduced hepatic Apoc3 expression,[1],≥ 3 mg/kg
CC(C)(Oc1ccc(C(=O)c2ccc(Cl)cc2)cc1)C(=O)O [Fenofibric acid],Activity in the FAO assay,"Huh7 cells; Huh7 cells, up to a concentration of 100 μM",not active
"COc1ccccc1[C@H](Cn1c(=O)n(C(C)(C)C(=O)O)c(=O)c2c(C)c(-c3ncco3)sc21)OC1CCOCC1 [FIR, Firsocostat]",EC50,"Huh7 cells; Huh-7, read-out: FAO EC50, Huh7 cells, 14C-OA tracer",32.7 nM
same,EC50,"Huh7 cells; Huh-7, read-out: FAO EC50, Huh7 cells, 14C-PA tracer",16.6 nM
same,Reduction in relative liver TG,subjects with NASH; subjects with NASH,30%
"O=C(O)CCCc1cc2cc(Cl)ccc2n1S(=O)(=O)c1ccc2ncsc2c1 [Lani, lanifibranor]",Activation of rat PPARδ,rat PPARδ,did not activate rat PPARδ
same,Stimulation of FAO,Huh7 cells; Huh7 cells,did not stimulate FAO
same,NASH resolution (share of subjects),"subjects with NASH; over 24 weeks, vs. 19% placebo",45%
same,Fibrosis regression (share of subjects),"subjects with NASH; over 24 weeks, vs. 24% placebo",42%
CCOC(=O)[C@@]1(CCCCCCOc2ccc(Cl)cc2)CO1 [etomoxir],EC50,FAO,136 nM
"CCO[C@H](COc1ccc(C(F)(F)F)cc1)CSc1ccc(OCC(=O)O)c(C)c1 [Sela, seladelpar]",Stimulation of FAO,Huh7 cells; Huh7 cells,did not stimulate FAO
same,Dose inducing PPAR target genes in eWAT,[1]; dyslipidemic rats,15 mg/kg
same,Dose in ACCi combination with significantly reduced hepatic Apoc3 expression,[1],15 mg/kg
same,NASH resolution (share of subjects),"subjects with NASH; over 52 weeks, vs. 8% placebo",26%
